Measurements taken from ChEMBL document CHEMBL5058577, “EUbOPEN Chemogenomics Library 2 (Multiplex)” (2022).

Test system: U2OS
Assay: Multiplex assay against U2OS
Format: toxicity, cell-based
Details: human
In short: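 Cells were classed with CellPathfinder machine-learning gating, first as Hoechst high-intensity objects or normal cells, then (normal cells) as healthy, pyknosed or fragmented nuclei, and finally (pyknosed cells) as mitotic or apoptotic. Staining of live cells at seeding used Hoechst33342, BioTracker Green Microtubule Cytoskeleton Dye, MitoTracker Red and Annexin V Alexa Fluor 680, with imaging on a CQ1 microscope at 37°C and 5% CO2 after compound addition. Tubulin, mitochondrial-mass and membrane-permeability phenotypes are per cents of healthy-nucleus cells.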

[1] = 12 h, 1 µM, compound concentration 1 uM, replicate 1
[2] = 12 h, 1 µM, compound concentration 1 uM, replicate 2
[3] = 12 h, 10 µM, compound concentration 10 uM, replicate 1
[4] = 12 h, 10 µM, compound concentration 10 uM, replicate 2
[5] = 24 h, 1 µM, compound concentration 1 uM, replicate 1
[6] = 24 h, 1 µM, compound concentration 1 uM, replicate 2
[7] = 24 h, 10 µM, compound concentration 10 uM, replicate 1
[8] = 24 h, 10 µM, compound concentration 10 uM, replicate 2
[9] = 48 h, 1 µM, compound concentration 1 uM, replicate 1
[10] = 48 h, 1 µM, compound concentration 1 uM, replicate 2
[11] = 48 h, 10 µM, compound concentration 10 uM, replicate 1
[12] = 48 h, 10 µM, compound concentration 10 uM, replicate 2

## Cc1ccc(C(C)(O)c2nc3ccccc3s2)c(C)c1 (centres undefined)
[1]
  Population Apoptotic (%): 86%
  Population Fragmented Nuclei (%): 19%
  Population Healthy Nuclei (%): 70%
  Population Hoechst High Intensity Objects (%): 3%
  Population Membrane Permeable-Phenotype (%): 4%
  Population Mitochondria Different-Phenotype (%): 1%
  Population Mitotic Cells (%): 13%
  Population Normal (%): 96%
  Population Pyknosed Nuclei (%): 9%
  Population Tubulin-Different-Phenotype (%): 2%
  Total Cell Count: 249
[2]
  Population Apoptotic (%): 100%
  Population Fragmented Nuclei (%): 17%
  Population Healthy Nuclei (%): 78%
  Population Hoechst High Intensity Objects (%): 0%
  Population Membrane Permeable-Phenotype (%): 9%
  Population Mitochondria Different-Phenotype (%): 4%
  Population Mitotic Cells (%): 0%
  Population Normal (%): 99%
  Population Pyknosed Nuclei (%): 3%
  Population Tubulin-Different-Phenotype (%): 5%
  Total Cell Count: 141
[3]
  Population Apoptotic (%): 100%
  Population Fragmented Nuclei (%): 25%
  Population Healthy Nuclei (%): 67%
  Population Hoechst High Intensity Objects (%): 2%
  Population Membrane Permeable-Phenotype (%): 9%
  Population Mitochondria Different-Phenotype (%): 3%
  Population Mitotic Cells (%): 0%
  Population Normal (%): 97%
  Population Pyknosed Nuclei (%): 6%
  Population Tubulin-Different-Phenotype (%): 3%
  Total Cell Count: 234
[4]
  Population Apoptotic (%): 66%
  Population Fragmented Nuclei (%): 18%
  Population Healthy Nuclei (%): 77%
  Population Hoechst High Intensity Objects (%): 4%
  Population Membrane Permeable-Phenotype (%): 3%
  Population Mitochondria Different-Phenotype (%): 1%
  Population Mitotic Cells (%): 33%
  Population Normal (%): 95%
  Population Pyknosed Nuclei (%): 3%
  Population Tubulin-Different-Phenotype (%): 1%
  Total Cell Count: 89
[5]
  Population Apoptotic (%): 92%
  Population Fragmented Nuclei (%): 22%
  Population Healthy Nuclei (%): 69%
  Population Hoechst High Intensity Objects (%): 1%
  Population Membrane Permeable-Phenotype (%): 4%
  Population Mitochondria Different-Phenotype (%): 0%
  Population Mitotic Cells (%): 7%
  Population Normal (%): 98%
  Population Pyknosed Nuclei (%): 8%
  Population Tubulin-Different-Phenotype (%): 3%
  Total Cell Count: 327
[6]
  Population Apoptotic (%): 90%
  Population Fragmented Nuclei (%): 13%
  Population Healthy Nuclei (%): 80%
  Population Hoechst High Intensity Objects (%): 0%
  Population Membrane Permeable-Phenotype (%): 6%
  Population Mitochondria Different-Phenotype (%): 3%
  Population Mitotic Cells (%): 10%
  Population Normal (%): 99%
  Population Pyknosed Nuclei (%): 6%
  Population Tubulin-Different-Phenotype (%): 4%
  Total Cell Count: 159
[7]
  Population Apoptotic (%): 88%
  Population Fragmented Nuclei (%): 22%
  Population Healthy Nuclei (%): 71%
  Population Hoechst High Intensity Objects (%): 1%
  Population Membrane Permeable-Phenotype (%): 5%
  Population Mitochondria Different-Phenotype (%): 3%
  Population Mitotic Cells (%): 11%
  Population Normal (%): 98%
  Population Pyknosed Nuclei (%): 6%
  Population Tubulin-Different-Phenotype (%): 3%
  Total Cell Count: 272
[8]
  Population Apoptotic (%): 75%
  Population Fragmented Nuclei (%): 16%
  Population Healthy Nuclei (%): 75%
  Population Hoechst High Intensity Objects (%): 4%
  Population Membrane Permeable-Phenotype (%): 3%
  Population Mitochondria Different-Phenotype (%): 1%
  Population Mitotic Cells (%): 25%
  Population Normal (%): 95%
  Population Pyknosed Nuclei (%): 7%
  Total Cell Count: 113
[9]
  Population Apoptotic (%): 88%
  Population Fragmented Nuclei (%): 16%
  Population Healthy Nuclei (%): 74%
  Population Hoechst High Intensity Objects (%): 2%
  Population Membrane Permeable-Phenotype (%): 5%
  Population Mitochondria Different-Phenotype (%): 2%
  Population Mitotic Cells (%): 11%
  Population Normal (%): 97%
  Population Pyknosed Nuclei (%): 9%
  Population Tubulin-Different-Phenotype (%): 2%
  Total Cell Count: 442
[10]
  Population Apoptotic (%): 94%
  Population Fragmented Nuclei (%): 15%
  Population Healthy Nuclei (%): 76%
  Population Hoechst High Intensity Objects (%): 3%
  Population Membrane Permeable-Phenotype (%): 6%
  Population Mitochondria Different-Phenotype (%): 3%
  Population Mitotic Cells (%): 5%
  Population Normal (%): 96%
  Population Pyknosed Nuclei (%): 8%
  Population Tubulin-Different-Phenotype (%): 5%
  Total Cell Count: 215
[11]
  Population Apoptotic (%): 96%
  Population Fragmented Nuclei (%): 23%
  Population Healthy Nuclei (%): 69%
  Population Hoechst High Intensity Objects (%): 2%
  Population Membrane Permeable-Phenotype (%): 6%
  Population Mitochondria Different-Phenotype (%): 1%
  Population Mitotic Cells (%): 3%
  Population Normal (%): 97%
  Population Pyknosed Nuclei (%): 7%
  Population Tubulin-Different-Phenotype (%): 4%
  Total Cell Count: 365
[12]
  Population Apoptotic (%): 85%
  Population Fragmented Nuclei (%): 11%
  Population Healthy Nuclei (%): 83%
  Population Hoechst High Intensity Objects (%): 5%
  Population Membrane Permeable-Phenotype (%): 5%
  Population Mitotic Cells (%): 14%
  Population Normal (%): 94%
  Population Pyknosed Nuclei (%): 5%
  Total Cell Count: 147
